Measurements gathered from unrelated publications.
Lines come from different studies, so protocols differ.
Target: MAP kinase-interacting serine/threonine-protein kinase 1 (MKNK1, Homo sapiens, UniProt Q9BUB5)

CNC(=O)[C@@H]1CC[C@@H](n2c(-c3ccc4cnccc4c3)nc3ccc(C(=O)NCc4cccc(C(N)=O)c4)cc32)C1
remaining binding (binding; competition with immobilised ligand; 1 µM): 100%

NS(=O)(=O)c1cc(NC(=O)Cc2ccccc2)ccc1Oc1cccc(Cl)c1
remaining binding (cell-free assay; competition with immobilised ligand; 1 µM): 79%

CCN1CCN(Cc2ccc(C(=O)Nc3ccc(C)c(Oc4ccc5c(c4)CC(=O)N5)c3)cc2C(F)(F)F)CC1
remaining binding (binding; competition with immobilised ligand; 1 µM): 100%

CN(C)c1ncc(F)c(-c2cnn3ncccc23)n1
remaining binding (binding; 1 µM): 62%

C[C@@H]1CN(c2ccc3ncc(-c4ccc5[nH]nc(C6CC6)c5c4)n3n2)C[C@H](C)O1
remaining binding (binding; competition with immobilised ligand; 0.5 µM): 94%

O=C(NCCCN1CCOCC1)c1ccc(Nc2ncc(Cl)c(-c3ccc(Cl)s3)n2)cc1
remaining binding (binding; competition with immobilised ligand; 1 µM): 84%

c1cncc(-c2cccc(Nc3nccc(NC4CCCCC4)n3)c2)c1
remaining binding (binding; competition with immobilised ligand; 10 µM): 89%

FC(F)(F)Oc1cccc(-c2cnc3ccc(-c4ccncc4)nn23)c1
remaining binding (cell-free assay; competition with immobilised ligand; 5 µM): 71%

c1cnn2ncc(-c3ccnc(N4CCC45COC5)n3)c2c1
remaining binding (binding; 1 µM): 53%

CS(=O)(=O)N1CCCC(NC(=O)[C@H](CCC2CCCCC2)NC(=O)c2ccc(CNC(=O)c3cnc4ccccn34)cc2)C1 (stereo partly shown)
remaining binding (cell-free assay; competition with immobilised ligand; 0.1 µM): 100%

O=C(c1ccc(Nc2nccc(-c3cc4ccccc4s3)n2)cc1)N1CCC(N2CCCC2)CC1
remaining binding (binding; competition with immobilised ligand; 1 µM): 18%

CCS(=O)(=O)c1cc2cc(C[C@@](O)(CC(C)(C)c3ccc(F)cc3C(N)=O)C(F)(F)F)[nH]c2cn1
remaining binding (cell-free assay; competition with immobilised ligand; 1 µM): 46%

Cc1cnc(Nc2ccc(C(=O)N3CCC(N4CCCC4)CC3)cc2)nc1-c1cc2ccccc2s1
remaining binding (binding; competition with immobilised ligand; 1 µM): 48%

CC(=O)N1CCC(c2ccc(C(=O)NC(=N)N)cc2C(F)(F)F)CC1
remaining binding (cell-free assay; competition with immobilised ligand; 1 µM): 100%

F[C@@H]1CCN(c2nccc(-c3cnn4ncccc34)n2)C1
remaining binding (binding; 1 µM): 100%

O=C(NCCCC1CCCCC1)c1ccc(CNC(=O)c2cnn(-c3ccccc3)c2C(F)(F)F)cc1
remaining binding (cell-free assay; competition with immobilised ligand; 0.1 µM): 98%

CN(C)c1nccc(-c2cnn3ncccc23)n1
remaining binding (binding; 1 µM): 100%

CN(c1ccnc(CNc2nc(Nc3ccc4c(c3)CC(=O)N4)ncc2C(F)(F)F)n1)S(C)(=O)=O
remaining binding (cell-free assay; competition with immobilised ligand; 1 µM): 45%

O=C(NCC1CCOCC1)c1n[nH]cc1NC(=O)c1c(F)cccc1F
remaining binding (binding; competition with immobilised ligand; 1 µM): 88%

C[C@H]1CCN(c2nccc(-c3cnn4ncccc34)n2)C1
remaining binding (binding; 1 µM): 59%

C=CC(=O)N1CCC(C(=O)NCC(=O)N2CCN(c3nc(-c4cnc(N)nc4C(F)F)nc(N4CCOCC4)n3)CC2)CC1
remaining binding (binding; competition with immobilised ligand; 1 µM): 83%

CNC(=O)Nc1ccc2c(c1)[C@@]1(CC2)OC(=O)N(CC(=O)N(Cc2ccc(F)cc2)[C@@H](C)C(F)(F)F)C1=O
remaining binding (cell-free assay; competition with immobilised ligand; 1 µM): 94%

N[C@H]1CCN(c2nccc(-c3cnn4ncccc34)n2)C1
remaining binding (binding; 1 µM): 90%

N#Cc1ccccc1CSc1nnc2c(n1)[nH]c1ccccc12
remaining binding (binding; competition with immobilised ligand; 10 µM): 98%

C[C@@H](c1ccc(-n2cnc3c(N)ncnc32)cc1)N1CCc2nn(C)c(Cc3ccccc3)c2C1=O
remaining binding (binding; competition with immobilised ligand; 0.1 µM): 58%
